Bioassay records as filed in PubChem.
CRFBP-R2 agonist = CRF-BP/CRF-R2 complex agonism; 350,000 tested, 0.46% active; activation, % at 13.2 µM; HEK293 CRF-R2/CRF-BP, calcium dye fluorescence (FLIPR); percent of saturating CRF peptide response;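 active = activation of at least 50%, plus an integration ratio under a set limit after plate pattern correction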;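 note: plate controls were neutral control wells without compound for no effect and CRF at EC100 for full effect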
Tn7 DDE FP = disrupts Tn7 cyclic peptide binding to fibrin D-Dimer-E complex. P02675. FP displacement of FITC-Tn7 peptide from fibrin DD(E); 0% = median of compound wells per plate. inhibition, % at 8.3 µM. 370,000 tested, 0.13% active;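 active = inhibition above the mean of compounds falling within the control limits plus 3 SD of them, cut at about 14% in these data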;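 note: 0% = plate median of compound wells and 100% = 10 µM Aha-Tn7 peptide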
Target sequence (P02675 whole entry, looked up): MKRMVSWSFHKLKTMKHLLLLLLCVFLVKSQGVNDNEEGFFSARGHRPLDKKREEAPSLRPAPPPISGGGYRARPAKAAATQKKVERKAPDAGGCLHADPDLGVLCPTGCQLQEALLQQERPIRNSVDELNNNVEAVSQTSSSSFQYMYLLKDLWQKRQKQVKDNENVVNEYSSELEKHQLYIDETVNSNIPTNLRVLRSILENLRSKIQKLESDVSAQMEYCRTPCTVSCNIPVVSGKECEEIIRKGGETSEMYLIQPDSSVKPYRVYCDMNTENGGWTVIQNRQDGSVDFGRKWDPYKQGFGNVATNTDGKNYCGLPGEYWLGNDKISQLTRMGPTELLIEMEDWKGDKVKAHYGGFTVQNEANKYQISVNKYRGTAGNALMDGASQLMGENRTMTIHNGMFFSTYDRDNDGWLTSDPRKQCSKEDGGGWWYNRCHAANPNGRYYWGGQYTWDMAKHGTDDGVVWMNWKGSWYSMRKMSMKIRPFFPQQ
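Test system: human clot-derived fibrin DD(E) complex / Quantity: 2 µM final DD(E) protein / Incubation: 10 min plus 3 h, room temperature / Measured by: fluorescence polarization / Benchmarks: high control of 10 µM Aha-Tn7 peptide / Replicates: singlicate testing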
Tn6 DDE FP = disrupts Tn6 cyclic peptide binding to fibrin D-Dimer-E complex; Fibrin DD(E) TRITC-Tn6 fluorescence polarization displacement; inhibition, % at 8.3 µM; 370,000 tested, 0.21% active;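 active = inhibition above a per-campaign cutoff: mean of compounds within control limits plus 3 SD, cut at about 15% in these data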;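 note: 0% = median of all compound wells on the plate and 100% = blocking peptide control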
CRFR2-BP antag = blocks CRF-induced signaling of the CRF-BP/CRF-R2 complex; HEK293 CRF-R2/CRF-BP, CRF-induced calcium fluorescence; inhibition, % at 11.8 µM; 350,000 tested, 0.59% active;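 active = inhibition of the ligand-induced calcium signal above about 50% at the single tested concentration, limit read from the data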
* marks the source's active call; other numbers are inactive results; . = no result shown; ! = not active in a repeat. In the library only some 1.2% were active in any assay of this set; here they are far more common.

SMILES | CRFBP-R2 agonist | Tn7 DDE FP | Tn6 DDE FP | CRFR2-BP antag
COc1ccc(C(=O)/C(C#N)=N/Nc2cccc([N+](=O)[O-])c2)cc1 | 27.9 | 8.1 | 1.1 | 56.9*
C=C1CCN(c2ccc(C(=O)NCc3ccc(C)cc3)cc2[N+](=O)[O-])CC1 | -1.7 | -1.1 | 2.9 | 9.0
CC(C)(C(=O)N1CCC1(C)C(=O)NS(=O)(=O)c1cccc(C#N)c1)c1ccccc1 (stereo not drawn) | . | -2.3 | 6.0 | .
Cc1cccc(C(=O)Nc2nc3ncccn3c2-c2ccc(F)c(F)c2)c1 | . | -3.0 | 1.1 | .
COc1ccc(CC(=O)N/N=C(\C)c2ccc(Br)s2)cc1 | -0.9 | -2.4 | 10.8 | 82.8*
O=C(N/N=C/c1sc2ccccc2c1O)c1ccccc1 | 15.0 | . | . | -18.2
COc1ccc(Cl)cc1NC(=O)c1[nH]c(C)c(C(C)=O)c1C | 2.2 | 1.6 | 1.6 | 9.3
Cc1occc1C(=O)NC(C)C12CC3CC(CC(C3)C1)C2 (stereo not drawn) | -20.8 | 3.8 | 8.5 | 52.3*
CC(NC(=O)COC(=O)c1nc(Cl)ccc1Cl)c1ccccc1 (stereo not drawn) | -1.3 | -7.2 | 4.4 | 8.2
N#C/C(=N\Nc1ccc(Cl)cc1)C(=O)c1ccsc1 | 31.7 | -1.0 | 0.3 | 25.6
CCc1nnc(NS(=O)(=O)c2ccc(N=Cc3c(C)[nH]n(-c4cccc(Cl)c4)c3=O)cc2)s1 | -0.9 | 4.1 | 6.2 | 51.0*
CN(C)c1ccc(/C=C/C(=O)c2ccc(O)cc2)cc1 | 156.0* | -63.6 | -7.2 | -111.7
CCOC(=O)C(=CNc1cccc(C)c1C)C(=O)OCC | 0.1 | 3.8 | -1.7 | -9.4
O=C(NCCN1CCOCC1)c1ccc(Cl)cc1 | -0.5 | 6.7 | -6.4 | 13.4
O=C1c2cccc3c([N+](=O)[O-])ccc(c23)C(=O)N1CCc1ccccn1 | 2.0 | 5.7 | 4.9 | 22.7
CC[n+]1c(/C=C2\Sc3ccccc3N2C)ccc2cccc(C)c21 | 124.1* | -24.2 | -8.5 | -166.9
CCN1/C(=C/c2ccc3cc(C)ccc3[n+]2CC)Sc2cc(C)c(C)cc21 | 183.8* | -12.8 | 2.2 | -154.6
Cc1cc(C(=O)N2CCN(c3ccc([N+](=O)[O-])cc3)CC2)co1 | -0.3 | -0.6 | 0.0 | 59.1*
CC(=O)c1ccc(N2CCN(C(=O)c3cccc(Oc4ccccc4)c3)CC2)cc1 | -0.5 | -1.7 | 0.1 | 78.5*
CC1(C)c2[nH]c3ccccc3c2C[C@H]2C(=O)N(Cc3ccccc3)C(=O)N21 | 0.2 | -2.7 | 3.2 | 60.3*
N#CC1=C(N)SC(N)=C(C#N)C1Cc1ccccc1 | 47.2 | -3.3 | -7.0 | -42.1
CCC(c1nc2ccccc2[nH]1)N(CCCn1ccnc1)C(=O)c1ccc(C(F)(F)F)cc1 (stereo not drawn) | . | -1.5 | 1.3 | .
O=C(NC1(C(F)(F)F)C(=O)Nc2c1c(=O)[nH]c(=O)n2Cc1ccccc1)c1ccc(Cl)cc1 (stereo not drawn) | 0.4 | 6.0 | 2.0 | 62.4*
CCOC(=O)Cn1cc(CN2C(C(=O)OC)CN(C3CCCC3)CCS2(=O)=O)nn1 (stereo not drawn) | . | -7.3 | -3.8 | .
CCCCNC(=O)c1sc(=S)n2c1[nH]c(=O)c1ccccc12 | 50.3* | 6.4 | -3.9 | 55.0*
SMILES | CRFBP-R2 agonist | Tn7 DDE FP | Tn6 DDE FP | CRFR2-BP antag
COC(=O)c1cc2c(c3c4cc(F)ccc4n(S(=O)(=O)c4cccc(C)c4)c13)C(=O)N(Cc1ccc(C(F)(F)F)cc1)C2 | . | -1.5 | -0.8 | .
CC1(C)CC(=O)C2=C(C1)OC(N)=C(C#N)C2c1cc2c(cc1[N+](=O)[O-])OCO2 (stereo not drawn) | 96.1* | 7.0 | 1.0 | -40.1
COc1ccc(NC(=O)Nc2nnc(C(C)(C)C)s2)cc1 | 3.6 | -4.1 | -1.9 | 58.3*
CC(=O)N1CCc2cc(S(=O)(=O)NCCC(=O)NCCc3ccccc3)ccc21 | 0.6 | -3.2 | 8.0 | 7.0
CN1Cc2c(N3CCOCC3)nc(SCc3ccccc3)c(C#N)c2CC1(C)C | 64.0* | 6.3 | 4.7 | -74.9
Cc1ccc(Cn2cc(CN3[C@@H](Cc4ccccc4)COc4cc(Br)ccc4S3(=O)=O)nn2)cc1 | . | 5.3 | 5.1 | .
CCc1nnc(NS(=O)(=O)c2ccc(N=Cc3c(C)[nH]n(-c4ccc(Cl)cc4)c3=O)cc2)s1 | 2.3 | 2.4 | -3.8 | 32.6
Cc1ccc(N=Cc2sc(O)c3ccccc23)cc1 | 59.2* | -6.8 | 5.8 | -88.5
CC(C)(C)C(=O)Nc1ccnn1C1CCN(C(=O)c2ccc(Cl)cc2F)CC1 | 7.2 | -5.8 | -0.7 | -6.2
CN(C)CCCN1C(=O)c2cccc3c([N+](=O)[O-])ccc(c23)C1=O | 56.0* | -1.7 | -0.9 | 80.9*
C=CCC[C@H](CCCCC)OC(=O)/C=C/[C@@H](O)[C@H](O)C[C@@H](O)CC=C | . | 7.6 | 2.9 | .
CNc1c2cccc(C)c2nc2c(C(=O)NCCN(C)C)cccc12 | 53.8* | -7.4 | 2.4 | 4.3
O=C(c1ccc(COc2ccc(Cl)cc2)o1)N1CCN(Cc2ccc3c(c2)OCO3)CC1 | -0.5 | 7.0 | 0.2 | 42.8
Cc1ccc(-n2c(SCC(=O)NN=Cc3ccc(-c4ccccc4)cc3)nnc2-c2ccccc2)cc1 | . | 3.0 | 3.7 | .
O=C(c1ccc(COc2ccccc2Cl)o1)N1CCN(Cc2ccc3c(c2)OCO3)CC1 | 1.3 | -6.7 | -6.6 | 59.5*!
CC(=O)c1sc2nsc(SCCN3CCCCC3)c2c1N | 1.1 | 5.1 | -4.3 | -7.4
CCCCCC(=O)NC1CCCCN(Cc2cccc(Cl)c2)C1=O (stereo not drawn) | . | -12.0 | -0.2 | .
CCOc1cc(OCC)cc(C(=O)N2CCC[C@@H]2C(=O)N2CCC[C@@H]2C(=O)NCc2cccc(OC)c2)c1 | . | 3.0 | -4.4 | .
C=CCN1C(=O)/C(=C/C=C2/N(CC)c3ccc(S(=O)(=O)N(C)C)cc3N2CC)SC1=S | 164.5* | -20.4 | -1.9 | -175.7
CCC(C)(C)NC(=O)C(c1cccc(OC)c1)N(C(=O)CNC(=O)c1cccs1)c1cccnc1 (stereo not drawn) | -1.2 | -2.2 | 10.7 | -1.3
CCC(=Nc1ccc(N)cc1)C1=C(O)C(C(=O)OC)C(C)(C)CC1=O (stereo not drawn) | 5.9 | 7.2 | 125.2* | 15.2
CC(C)(C)OC(=O)N1CCC(N[C@@H](Cc2ccccc2)C(=O)NCCc2c[nH]c3ccccc23)(C(=O)NC2CCCCC2)CC1 | . | -3.7 | 1.8 | .
CCCCCCCCN1C(=O)[C@@H](CC(=O)NCCC(C)C)C[C@@]2(C(=O)OC)C1=C[C@H](COCc1ccccc1)O[C@@H]2C | . | -1.8 | -3.2 | .
COc1cccc(C2C3CN(C)CC=C3C(C#N)=C(N)C2(C#N)C#N)c1OC (stereo not drawn) | 72.0* | -2.2 | -0.2 | -8.1
COc1ccccc1C/C(N)=N/OC(=O)COc1ccc(C)cc1C | -2.3 | 3.9 | -6.8 | 54.0*
Cc1cnc(NC(=O)CSc2ncc(-c3ccccc3)n2Cc2ccco2)s1 | 60.1* | 12.2 | 5.9 | -58.9
COc1ccc(NC(=O)CCN2CCCCC2)cc1 | 0.7 | 7.8 | 1.2 | -7.0
Cc1ccc(CC(=O)NCCCc2ccccc2)cc1 | -4.5 | -0.2 | -4.9 | 59.6*
CC(CNC(=O)c1ccc(NC2=NC3CS(=O)(=O)CC3S2)cc1)c1ccccc1 (stereo not drawn) | 50.3* | 0.6 | 1.9 | -122.2
O=C1[C@@H]2[C@H](C(=O)N1C[C@@H](COCc1ccccc1)Oc1cccc3c1S(=O)(=O)N(CCc1ccc(F)cc1)C[C@H](COCc1ccccc1)O3)[C@@H]1C=C[C@H]2C1 | . | 3.4 | -0.4 | .
